Experimental data of several laboratories.
Lines come from different studies, so protocols differ.

| Compound | system | conditions | Tmax [h] |
| --- | --- | --- | --- |
| CCc1nc2c(C)cc(N3CCN(CC(=O)N4CC(O)C4)CC3)cn2c1N(C)c1nc(-c2ccc(F)cc2)c(C#N)s1 | human, plasma | oral, 20 mg, fed, healthy volunteers | 1 |
| COc1cc(N2CCC(N3CCN(C)CC3)CC2)ccc1Nc1ncnc(Nc2ccccc2S(=O)(=O)C(C)C)n1 | human, plasma | oral, 125 mg, multiple doses, patients | 2.97 |
| c1cnc2ccc(Nc3nc(NC4CC4)c4nc[nH]c4n3)cc2c1 | human, plasma | oral, 200 mg/m², patients | 5.7 |
| C[C@@]1(c2cc(NC(=O)c3ccc(C#N)cn3)ccc2F)C=CSC(N)=N1 | human, plasma | oral, 1 mg, single dose | 0.89 |
| NS(=O)(=O)NCCNc1nonc1C(=NO)Nc1ccc(F)c(Br)c1 | human, plasma | oral, 50 mg, multiple doses, once daily, steady state, patients | 2 |
| Cc1nc(NC(=O)N2CCC[C@H]2C(N)=O)sc1-c1ccnc(C(C)(C)C(F)(F)F)c1 | human, plasma | oral, 350 mg, patients | 1.77 |
| CO[C@@H]1[C@H](OC(=O)N2CC(CCN3CCOCC3)C2)CC[C@]2(CO2)[C@H]1[C@@]1(C)O[C@@H]1CC=C(C)C | human, plasma | subcutaneous, 2.4 mg, single dose, healthy volunteers | 0.25 |
| CC(C)(Sc1ccncc1-c1ccc(C#N)c2ccccc12)C(=O)O | male human, plasma | oral, 1 mg, multiple doses, once daily | 0.5 |
| CCO[C@H]1CCN(Cc2c(OC)cc(C)c3[nH]ccc23)[C@H](c2ccc(C(=O)O)cc2)C1 | human, plasma | oral, 25 mg, multiple doses, twice daily, patients | 2 |
| CCc1nc(C(N)=O)c(Nc2ccc(N3CCC(N4CCN(C)CC4)CC3)c(OC)c2)nc1NC1CCOCC1 | human, plasma | oral, 80 mg, multiple doses, patients | 4.03 |
| C#C[C@]1(COP(=O)(O)OP(=O)(O)OP(=O)(O)O)O[C@@H](n2cnc3c(N)nc(F)nc32)C[C@@H]1O | human, plasma | oral, 5 mg, single dose | 9 |
| Cn1cc(-c2ccc(S(=O)(=O)[C@@H]3C[C@@H](C(=O)NC4(C#N)CC4)N(C(=O)C4(C(F)(F)F)CC4)C3)c(C(F)(F)F)c2)cn1 | human, plasma | oral, 1 mg, single dose, fasted, healthy volunteers | 4 |
| CC(C)(O)c1ccccc1-c1ccc2[nH]c(/C=C/c3ccc(C(F)(F)F)cc3)nc2c1 | male human, plasma | oral, 2 mg, single dose, fasted | 3.94 |
| C[C@@H](Nc1cc(F)cc(F)c1)c1cc(C(=O)N(C)C)cc2c(=O)cc(N3CCOCC3)oc12 | human, plasma | oral, 60 mg, single dose, patients | 1.27 |
| COc1ccc([C@@H]2CN(C(=O)[C@@H](O)CO)C[C@@]2(C)[C@@H](C)O)cc1OC1CN(c2ccc(C)cn2)C1 | human, plasma | oral, 20 mg, single dose, healthy volunteers | 1.5 |
| C=CC(=O)N(C)CCOc1c(N)ncnc1-c1cc(F)cc(NC(=O)c2ccc(C3CC3)cc2F)c1C | human, blood | oral, 400 mg, single dose, healthy volunteers | 1.24 |
| CC(C)n1cc(C#N)c2cc(-n3cc(C(=O)O)cn3)ccc21 | human, plasma | oral, 600 mg, multiple doses, once daily, steady state | 3.5 |
| CS(=O)(=O)CCC#N | human, plasma | oral, 100 mg, multiple doses, once daily | 1 |
